# In ChEMBL document CHEMBL4513216, “Probing the Open Global Health Chemical Diversity Library for Multistage-Active Starting Points for Next-Generation Antimalarials” (ACS Infect Dis, 2020):
# Experiment: Toxicity liver stage against HepG2, at 10uM
# Type: cell-based
# Design: test concentration 10 uM, cell line HepG2-A16-CD81EGFP
# Conditions: human, HepG2-A16-CD81EGFP cells; read-out: INHIBITION
# How it was run: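 Uninfected HepG2-A16-CD81EGFP cells, 3 × 10^3 per well, 1536-well, plated on prespotted compound at 10 μM final, parasite-free screening media added to match infected plates; puromycin 10 μM positive, DMSO 0.5% negative; run in parallel with 48 h PbLuc assay at 37 °C, 5% CO2; viability by CellTiter-Glo luminescence, normalized to controls.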
row,SMILES,cytotoxicity at 10 µM
1,COC(=O)[C@H](C)NC(=O)CSCc1nc2sc(C(C)C)cc2c(=O)[nH]1,2.87%
2,Cn1cc(NC(=O)CNC(=O)N2CCN(c3ccc(Cl)cc3)CC2)cn1,6.9%
3,Cc1nn2c(-c3cnn(C)c3)nnc2s1,-15.4%
4,Cc1cc(C)nc(NCCCC(=O)NCCn2ccc3ccccc32)n1,-0.1%
5,NC(=O)C1CCN(C(=O)c2cc(Br)ccc2-n2cnnn2)CC1,13.1%
6,Cc1noc(C)c1CCC(=O)N1CCN(CCn2cccn2)CC1,-24.2%
7,Cc1noc(-c2ccc(N3CCCC(C(=O)N4CCSCC4)C3)nc2)n1 (stereo not given),-2.45%
8,Cc1ccc(N2CC[C@H](OCC3CC3)[C@@H]2Cc2cnn(C)c2)nn1,-10.7%
9,CCN(Cc1nonc1C)C(=O)Cn1nc(C(F)(F)F)cc1C1CC1,1.45%
10,Cc1nn(C)c2c(=O)n(Cc3ccccc3)nnc12,5.53%
11,Cc1cccc(-n2nnnc2C2(NCc3ccco3)CCCCC2)c1,6.27%
12,Cn1ccc(C(=O)N2CCCC2c2cc(CCO)[nH]n2)n1 (stereo not given),3.31%
13,CC(C)C(=O)N1CCC(c2c(C(N)=O)sc3ccccc23)C1 (stereo not given),-2.66%
14,COCC(=O)N1CCCC(c2nc(N)ncc2-c2cccc(F)c2)C1 (stereo not given),-0.6%
15,Cc1cc(Cc2ccccc2)cc(C2CCCNC2)n1 (stereo not given),-5.89%
16,c1cc(CCNc2ncc(-c3cnccn3)c(C3CC3)n2)ccn1,13.5%
17,C[C@@H]1CN2C[C@H](O)CC2CN1Cc1ccc2nccnc2c1 (stereo not given in full),5.62%
18,C[C@H]1CN2C[C@H](O)CC2CN1Cc1ccncc1 (stereo not given in full),-3.02%
19,COc1cccc(S(=O)(=O)N2C[C@H](OC)[C@]3(CCCO3)C2)c1,-25.7%
20,CC(C)CNC(=O)C[S+]([O-])Cc1csc(C2CCCCC2)n1 (stereo not given),-48.5%
21,CN(Cc1c(F)cccc1Cl)C(=O)Cn1cnc(C#N)n1,-5.5%
22,CC(C)(NCc1cccc(C(N)=O)c1)c1ccc2c(c1)OCO2,3.15%

row,SMILES,cytotoxicity at 10 µM
1,CNC(=O)c1cccc(CN2CCN(C3=NCC(C)(C)S3)CC2)c1,-2.37%
2,CC(C)OCCN1CCC(Nc2ncc(Br)cn2)CC1,2.83%
3,Cc1cc(CN(C)C(=O)CNS(=O)(=O)c2cccs2)no1,-33.4%
4,CNC(=O)N1CCOCC1c1c(C)nn(C)c1C (stereo not given),-7.11%
5,CC1CCC(NS(=O)(=O)CC(=O)NC2(C(N)=O)CCCC2)CC1 (stereo not given),-4.12%
6,Cc1cccc(OCCNC(=O)Cn2ccc(C)cc2=O)c1,-1.63%
7,COc1ccc(CNc2nc(N3CCOCC3)ns2)cc1,-4.77%
8,NC(=O)N1CCCC1COC(=O)c1cc(F)ccc1F (stereo not given),-0.743%
9,COCCN1CCC(NC(=O)Nc2cccc(F)c2)C1 (stereo not given),-0.898%
10,CCc1nc(C2CCCN(C(=O)C3=NN(C(C)C)C(=O)CC3)C2)no1 (stereo not given),-7.28%
11,CCc1nc2c(s1)C(N(C)C(=O)c1cc[nH]n1)CCC2 (stereo not given),7.76%
12,O=C(NCCCn1cccn1)N1CCCC1c1ccsc1 (stereo not given),-7.86%
13,Cc1nn(C)c(C)c1C1COCCN1c1ncnc2c(C)cccc12 (stereo not given),6.54%
14,CC(Cn1cncn1)NC(=O)Nc1ccc(COC2CCCC2)cc1 (stereo not given),-1.47%
15,CCOC(=O)NCCNC(=O)c1cc(Br)cn1C(C)C,9.08%
16,CCNC(=O)Cc1c(C)nc2c(c1C)c(=O)[nH]n2C,2.62%
17,CN(C)C(=O)Cn1cc(C(=O)N2CCCc3cccc(F)c32)nn1,1.81%
18,CN(Cc1ccccc1)C(=O)CCNc1ncccc1C#N,4.55%
19,CC(NC(=O)NCCNc1cccc(F)c1C#N)c1nccs1 (stereo not given),-1.84%
20,N#CC1(NC(=O)c2ccn(-c3ccccc3Cl)n2)CCSC1 (stereo not given),0.462%
21,CC(C)COC(C)C(=O)N1CCCCC1 (stereo not given),-5.66%
22,CS(=O)(=O)CCN(Cc1cccc(O)c1)C1CCC(O)CC1 (stereo not given),5.38%

row,SMILES,cytotoxicity at 10 µM
1,CC(=O)Nc1nc(C(=O)NCCOc2cccc(F)c2)cs1,7.9%
2,O=C(Cn1cnnn1)Nc1ccc(F)cc1OCC1CC1,5.38%
3,CCN(Cc1cccs1)C(=O)c1ccc(=O)n(C)c1,-9.56%
4,O=C(CCc1ccccc1)N1CCC(c2n[nH]c(C3CC3)n2)CC1,-5.35%
5,Cc1noc(C(C)N2CCc3[nH]c4ccc(Cl)cc4c3C2)n1 (stereo not given),1.99%
6,Cc1cc(CNc2ccccc2N2CCCCC2)no1,-1.31%
7,COCCc1noc(CN(C)c2cc(C)ncn2)n1,11.9%
8,Cc1nc(CNC(=O)N(Cc2ccccc2)CC(C)(C)O)oc1C,-2.28%
9,Cc1ccc(CNC(=O)N2CCc3ccccc3C2CO)s1 (stereo not given),2%
10,O=C(NC1CC1)c1cc(NC(=O)N2CCCC(O)C2)ccc1Cl (stereo not given),-15.5%
11,O=C(c1ccccc1)N1CCOC2CNCC[C@H]21 (stereo not given in full),-114%
12,O=C(c1ccccc1)N1CCO[C@@H]2CNC[C@@H]21,-100%
13,CCOCC1CN(S(=O)(=O)C2CC2)Cc2nn(C)cc21 (stereo not given),-112%
14,O=C(c1cccnc1)N1C[C@@H]2OCCN(CCN3CCCC3)[C@@H]2C1,-71.2%
15,COCCC1COC2(CCN(C(=O)Cc3ccccc3)CC2)C1 (stereo not given),-69.2%
16,Cn1cc(C[C@H]2[C@@H](OCC3CC3)CCN2C(=O)c2ccc[nH]2)cn1,-72.7%
17,Cc1cc(N2CCCN(C(=O)Cc3cc(F)cc(F)c3)CC2)ccn1,-6.7%
18,c1ccc(CN2CCC(Cc3noc(C4CC4)n3)CC2)cc1,5.56%
19,CN1CCC(N2CCC(c3ccccc3C(=O)O)C2)CC1 (stereo not given),-1.05%
20,CC(C)[C@H](Nc1nc(C2CCCC2)nc2c1cnn2C)C(N)=O,-51.5%
21,CN1CCC(CNC(=O)CCSc2ccc3c(c2)OCCO3)C1 (stereo not given),-3.13%
22,COc1ccccc1CCC(=O)N1C[C@H](c2ccccc2)[C@@H](N)C1,-3.79%

row,SMILES,cytotoxicity at 10 µM
1,CC(C)CN1CCC(c2nnc(CN3CCCC3)n2C2CC2)CC1,-8.85%
2,Cc1nc(NCc2coc(-c3ccccc3)n2)cc(C2CCNCC2)n1,7.94%
3,CC(C)c1noc(C2CCCN2S(=O)(=O)Cc2ccc(F)cc2)n1 (stereo not given),3.88%
4,COc1ccc2[nH]cc(CCNC(=O)C3CCCN(C(C)=O)C3)c2c1 (stereo not given),-5.58%
5,CC(C)=CCC1(CO)CCCN(S(C)(=O)=O)C1 (stereo not given),-5.13%
6,Nc1ccnc(N2CCC(CCc3ccccc3)(C(=O)O)CC2)n1,-3.65%
7,CN(C)c1cncc(-c2ccnc3c2ccn3C)n1,5.51%
8,CN1C(=O)C2(CCCN(C(=O)c3ccc(=O)n(C)n3)C2)c2ccccc21 (stereo not given),4.65%
9,CC(C)=CCN1C[C@@H](C(=O)O)C[C@H](C(=O)Nc2ccc(C)nc2)C1,5.67%
10,Cc1noc(CN(C)c2nc(-c3ccco3)nc3c2CCN(C)CC3)n1,-0.0198%
11,COc1ccc(Cn2cc(C(=O)N(C)CCN(C)C)nn2)cc1,7.13%
12,O=C(O)COc1ccc(CN2CCCC(CCc3ccccc3)C2)cc1 (stereo not given),12.1%
13,COCCCN1C(=O)CC[C@H]2CN(c3cnc4ccccc4n3)CC[C@H]21,5.77%
14,CCc1cc(CN(Cc2cccnc2)C2CN3CCC2CC3)on1 (stereo not given),2.09%
15,O=C(Nc1ccccc1)c1cc2n(n1)CCCN(C(=O)c1ccc[nH]1)C2,3.99%
16,COc1cccc(OCC2CCCN(C(=O)Cc3cccc(O)c3)C2)c1 (stereo not given),-18.9%
17,CCC(C(=O)NCc1ccncc1)N(c1ccccc1)S(C)(=O)=O (stereo not given),-1.17%
18,Cc1ccc(C)c2c(O)cc(CNCc3ccc(S(N)(=O)=O)cc3)nc12,-9.06%
19,COCCN1CCN(Cc2ccc(F)c(C)c2)[C@H]2CS(=O)(=O)C[C@H]21,-25.5%
20,O=C(CN1CC(n2cccn2)C1)NCCCN1CCCC1=O,-29.9%
21,CC(C)c1ncc2c(n1)CN(Cc1nc(-c3ccccn3)no1)CC2,1.59%
22,CCc1ncc2c(n1)CN(Cc1nc(-c3cccs3)no1)CC2,-7.82%

row,SMILES,cytotoxicity at 10 µM
1,Cn1ccc(C(=O)N2CCN(c3nccs3)CC2)cc1=O,-18.1%
2,Cn1cc(C(=O)N2CCN(c3ncccn3)CC2)ccc1=O,-7.82%
3,CCOc1ccccc1CNCC1CCN(CC(C)O)CC1 (stereo not given),-9.04%
4,Cc1cccc(NC2CCN(C(=O)Nc3cn[nH]c3)CC2)n1,-26.7%
5,CN(Cc1nc2ccccc2o1)C1CCCN(c2cccnn2)C1 (stereo not given),-9.43%
6,CCn1cnnc1CNC(=O)NC(C)c1ccc(Cl)s1 (stereo not given),-23.1%
7,CC(O)CN1CCC(CNCc2ccc(C(N)=O)cc2)CC1 (stereo not given),-9.83%
8,Cc1nn(-c2ccccc2)nc1C(=O)N1CCCC1c1cnn(C)c1 (stereo not given),-0.857%
9,CCOc1ccccc1OC1CCN(C(=O)c2cc[nH]n2)CC1,-4.53%
10,COc1ccc2c(c1)CCCN2Cc1nc2c(cnn2C)c(=O)[nH]1,-3.3%
11,Cc1cccc(C2(NC(=O)CCN3C(=O)CCC3=O)CCCC2)c1,-17.4%
12,O=C(c1cccc2c1OCO2)N1CCCC(n2cccn2)C1 (stereo not given),-8.72%
13,CN(C(=O)c1ccccc1Cl)C1CCN(c2ccccn2)CC1,-0.577%
14,Cc1nc(C)n(CC2CCCCN2CC(=O)N(C)Cc2ccco2)n1 (stereo not given),2.65%
15,CN(C)C(=O)[C@H]1C[C@H]2OCC[C@H]2N(Cc2ccc3c(c2)OCO3)C1,-71.3%
16,Cn1cccc1C(=O)N1CCC2(CC1)CN(c1ccccn1)CCO2,-10.8%
17,CN(C)C(=O)[C@@H]1CCO[C@@H]2CCN(CCc3ccccc3)C[C@@H]21,-9.55%
18,Cc1cccc(CN2CCc3onc(CO)c3C2)n1,6.81%
19,Cc1noc([C@@H]2C[C@H]3CN(C(=O)C4CCN(C)CC4)C[C@H]3O2)n1,-71.2%
20,COCC(=O)N1C[C@H]2CN(Cc3csc(C)n3)C(=O)[C@H]2C1,-77.2%
21,CC1CCN(c2nc3cn(Cc4cccc(F)c4)c(=O)c-3c[nH]2)CC1,4.52%
22,CCc1cnc(N2C[C@@H]3C[C@H](C(=O)N4CCOCC4)[C@H](C2)O3)nc1,-104%
